Bioassay records: PubChem, several laboratories
The sample as a whole holds a higher share of hits than the screen did.
CHOP inh: inhibitors of CHOP promoter induction, primary screen, cell-based, unfolded protein response, luciferase reporter; AID 2732, 2010; 220,000 compounds, 3.8% hits; inhibition, % at 10 µM; CHO-K1 CHOP-promoter luciferase, tunicamycin-induced, 15-18 h;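 active = compounds that reduced the stress-induced luciferase reporter signal by more than about 70% of percent inhibition, limit read from the data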;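 also: 0% = tunicamycin plus vehicle and 100% = wells without tunicamycin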
VLA-4 inh: inhibition in human VLA-4 binding assay, primary screen, VLA-4 allosteric modulator project, MLPCN library, flow cytometry, VLA-4 expressing cells; Integrin alpha-4 (Homo sapiens), P13612; ligand binding flow cytometry; inhibition, % (about 7 µM as worked out from the volumes in the protocol); 330,000 compounds, 0.2% hits; in the data active = inhibition above about 50%
Target sequence (P13612 whole entry, looked up): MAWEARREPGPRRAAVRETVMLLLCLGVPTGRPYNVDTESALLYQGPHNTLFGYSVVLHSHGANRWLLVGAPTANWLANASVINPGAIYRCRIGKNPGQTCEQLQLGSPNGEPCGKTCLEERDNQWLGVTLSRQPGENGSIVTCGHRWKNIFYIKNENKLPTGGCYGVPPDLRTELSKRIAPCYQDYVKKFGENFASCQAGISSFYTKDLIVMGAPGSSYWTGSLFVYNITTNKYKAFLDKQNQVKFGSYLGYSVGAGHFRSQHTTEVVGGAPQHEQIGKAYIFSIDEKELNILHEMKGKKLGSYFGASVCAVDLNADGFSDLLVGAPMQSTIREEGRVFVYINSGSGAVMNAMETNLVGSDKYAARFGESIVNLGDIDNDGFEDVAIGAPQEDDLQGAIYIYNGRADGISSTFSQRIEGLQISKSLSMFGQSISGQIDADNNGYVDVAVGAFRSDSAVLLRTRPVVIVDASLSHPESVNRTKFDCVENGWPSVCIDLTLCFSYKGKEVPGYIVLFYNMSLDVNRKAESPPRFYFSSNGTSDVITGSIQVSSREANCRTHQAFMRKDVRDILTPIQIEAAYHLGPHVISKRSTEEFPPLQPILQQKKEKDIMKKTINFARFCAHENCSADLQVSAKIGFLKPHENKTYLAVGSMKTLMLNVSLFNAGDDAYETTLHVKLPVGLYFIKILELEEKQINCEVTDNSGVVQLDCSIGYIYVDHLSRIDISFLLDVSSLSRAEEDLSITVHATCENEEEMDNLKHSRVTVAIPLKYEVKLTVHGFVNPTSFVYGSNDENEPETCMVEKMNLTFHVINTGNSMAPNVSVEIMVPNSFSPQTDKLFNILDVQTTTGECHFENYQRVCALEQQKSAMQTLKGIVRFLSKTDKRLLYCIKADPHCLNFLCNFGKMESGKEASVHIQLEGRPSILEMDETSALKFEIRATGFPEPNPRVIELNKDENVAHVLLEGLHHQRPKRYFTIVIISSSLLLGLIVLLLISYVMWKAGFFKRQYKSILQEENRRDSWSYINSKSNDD
XBP1 UPR activ: activators of adaptive XBP1 UPR arm, primary screen, cell-based, CHO-XBP1 luciferase reporter, luminescence, uHTS | IRE1-XBP1 UPR activation; percent of tunicamycin response, DMSO as zero | activation, % at 20 µM | 330,000 compounds, 0.33% hits | AID 463104, 2010;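 active = versus positive control, 20 µM dose yields 30% or more activation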;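 also: 100% = tunicamycin at 10 µg/mL and 0% = DMSO only wells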
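Material: CHO cell line with stable XBP1 luciferase reporter; buffer or medium: F12 medium containing 10% fetal bovine serum; compound: single point, 20 µM final compound, 1% DMSO; incubation: 6 h treatment, 37 °C; measured by: glow luminescence from Steady-Glo reagent; evaluation: activation, % of tunicamycin; control set: tunicamycin high, DMSO low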
UPR CHOP act: activators of apoptotic CHOP UPR arm, primary screen, cell-based, CHO-CHOP luciferase reporter, luminescence, uHTS; activation, % at 10 µM; AID 449763, 2010; 330,000 compounds, 0.34% hits; UPR activation; percent of tunicamycin response over DMSO baseline;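 active = at 10 µM dose, activation of 40% or more, normalized to positive control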;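 also: 100% = tunicamycin at 10 µg/mL and 0% = DMSO alone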
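Assay system: CHO-CHOP cells, stable luciferase reporter of PERK-eIF2a-CHOP signalling / Buffer or medium: F12 plus 10% serum / Compound dosing: one dose, 10 µM in 0.5% DMSO / Times: 6 h compound treatment, 37 °C / Technique: luciferase luminescence / Read-out: % reporter activation, DMSO baseline versus tunicamycin full activation / Benchmarks: tunicamycin and DMSO controls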
Beta2AR agonist: beta2AR agonists driving receptor internalization, primary screen, cell-based, FAP fluorogen, flow cytometry; Beta-2 adrenergic receptor (Homo sapiens), P07550; Am2.2-beta2AR cells; response, % (test concentration not listed); 340,000 compounds, 0.43% hits; AID 504454, 2011;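 active = response above a set limit, near 3 SD of response in nonfluorescent compounds, cut at about 42% in these data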
* marks the source's active call; other numbers are inactive results.

Cn1c2c(c(=O)n(C)c1=O)C(C(F)(F)F)(C(F)(F)F)N=C(c1ccc(Cl)cc1)N2 was read as CHOP inh 77*, VLA-4 inh 1, XBP1 UPR activ 8, UPR CHOP act 15 and Beta2AR agonist 23.
Screening CC(OC(=O)Cn1[nH]c(=O)c2ccccc2c1=O)C(=O)NC1(C#N)CCCCC1 (stereo unspecified) returned VLA-4 inh -5, XBP1 UPR activ 2, UPR CHOP act 2 and Beta2AR agonist 2.
O=C(NCCc1ccc(Cl)cc1)C1CCC(CNc2nc(=S)[nH]c3ccccc23)CC1 (stereo unspecified) was read as CHOP inh 87*, VLA-4 inh 12, XBP1 UPR activ 27, UPR CHOP act -1 and Beta2AR agonist 0.
Screening CCOC(=O)c1c(NC(=O)COc2cccc3c2CCN(CC)C3=O)sc2c1CCC2 returned CHOP inh 78*, VLA-4 inh -4, XBP1 UPR activ 1, UPR CHOP act -2 and Beta2AR agonist -7.
Screening O=C(Nc1nc(-c2ccccc2)cs1)C1CCCCN1S(=O)(=O)c1ccccc1 (stereo unspecified) returned CHOP inh 31, VLA-4 inh 4, XBP1 UPR activ 3, UPR CHOP act 1 and Beta2AR agonist -5.
Screening CC(C)=CC(=O)NCCc1ccccc1 returned CHOP inh 85*, VLA-4 inh 4, XBP1 UPR activ 1, UPR CHOP act 2 and Beta2AR agonist 3.
For O=C(O)Cc1ccc(NC(=S)Nc2ccc(Br)cc2Cl)cc1 the results were CHOP inh 6, VLA-4 inh -9, XBP1 UPR activ -1, UPR CHOP act 2 and Beta2AR agonist -1.
COC(=O)n1c(=S)oc2cc(Cl)ccc21 was read as CHOP inh 90*, VLA-4 inh -5, XBP1 UPR activ -3 and UPR CHOP act -3.
For COc1ccccc1C1(O)C(=O)Nc2ccccc21 (stereo unspecified) the results were VLA-4 inh 1, XBP1 UPR activ -4, UPR CHOP act 0 and Beta2AR agonist 6.
Cc1cc(C)cc(-c2nnc(SCC(=O)NCC3CCCO3)o2)c1 (stereo unspecified) was read as Beta2AR agonist -8.
Screening O=[N+]([O-])c1cccc(-c2nnc(-c3ccccc3)o2)c1 returned CHOP inh 80*, VLA-4 inh 4, XBP1 UPR activ 1, UPR CHOP act 4 and Beta2AR agonist -8.
`Cc1cccc(N(CC(=O)NC2CCCCC2)C(=O)CCC(=O)Nc2nccs2)c1` gave VLA-4 inh 3, XBP1 UPR activ 6, UPR CHOP act 2 and Beta2AR agonist -9.
O=C(C=Cc1ccccc1O)c1ccccc1O was read as Beta2AR agonist 28.
For O=Cc1cn(-c2ccccc2)nc1-c1ccc(F)cc1 the results were VLA-4 inh 10, XBP1 UPR activ 0, UPR CHOP act 5 and Beta2AR agonist -8.
Screening O=C(COC(=O)C12CC3CC(CC(C3)C1)C2)NC12CC3CC(CC(C3)C1)C2 returned CHOP inh 76*, VLA-4 inh -16, XBP1 UPR activ 2, UPR CHOP act -1 and Beta2AR agonist -8.
For Cn1c(=O)c2ncn(CC(=O)Nc3cccc(-c4nc5ccccc5s4)c3)c2n(C)c1=O the results were CHOP inh 82*, VLA-4 inh 5, XBP1 UPR activ 17, UPR CHOP act 6 and Beta2AR agonist 13.
`Cc1cc(C)c2oc(-c3ccc(C)c(NC(=S)NC(=O)c4cccs4)c3)nc2c1` gave CHOP inh -5, VLA-4 inh 21, XBP1 UPR activ 2, UPR CHOP act 1 and Beta2AR agonist 1.
For COc1ccc2cc(C(=O)NCc3ccco3)c(=Nc3ccc(C(=O)O)cc3)oc2c1 the results were CHOP inh 3, VLA-4 inh 7, XBP1 UPR activ 0, UPR CHOP act -2 and Beta2AR agonist 5.
Screening Cc1cc(C)cc(OCC(=O)N2N=C(C(F)(F)F)CC2(O)C(C)(C)C)c1 (stereo unspecified) returned CHOP inh 78*, VLA-4 inh 9, XBP1 UPR activ -2, UPR CHOP act -2 and Beta2AR agonist -2.
Screening CCCCCCC(=O)N/N=C/c1ccc(Br)cc1 returned CHOP inh 93*, VLA-4 inh 12, XBP1 UPR activ -1, UPR CHOP act 2 and Beta2AR agonist 16.
For COc1cc(-c2nc(-c3ccccc3)c(-c3cccs3)[nH]2)cc(OC)c1OC the results were CHOP inh -18, VLA-4 inh -20, XBP1 UPR activ 2, UPR CHOP act 4 and Beta2AR agonist 25.
`O=C1c2ccccc2C(=O)N1CCc1csc(-c2cccc(F)c2)n1` gave CHOP inh 82*, VLA-4 inh -2, XBP1 UPR activ 0, UPR CHOP act 1 and Beta2AR agonist -13.
O=C(COC(=O)c1cc(=O)[nH]c2ccc(Br)cc12)c1ccccc1 was read as CHOP inh 70, VLA-4 inh 0, XBP1 UPR activ 2, UPR CHOP act -1 and Beta2AR agonist -5.
For COc1ccccc1N/C(N)=N/c1nc(CSc2nc3ccccc3s2)cc(=O)[nH]1 the results were CHOP inh 94*, VLA-4 inh -1, XBP1 UPR activ 2 and UPR CHOP act 6.
For COc1ccc(CNC(=O)Cn2nc([N+](=O)[O-])cc2C)cc1 the results were VLA-4 inh 22, XBP1 UPR activ 4, UPR CHOP act 2 and Beta2AR agonist 11.
Screening Cc1ccc(S(=O)(=O)N2CCCC(C(=O)NCc3cccnc3)C2)cc1Cl (stereo unspecified) returned CHOP inh 88*, VLA-4 inh 7, XBP1 UPR activ -1, UPR CHOP act 0 and Beta2AR agonist 4.
Screening CCC(Sc1nc2ccc(C)cc2[nH]1)C(=O)O (stereo unspecified) returned CHOP inh 19, VLA-4 inh -6, XBP1 UPR activ 4, UPR CHOP act 0 and Beta2AR agonist -6.
Screening COc1ccc(CCNC(=O)c2ccc(NC(=O)CC3SC(N4CCCC4)=NC3=O)cc2)cc1OC (stereo unspecified) returned Beta2AR agonist -3.
Screening CC(CCc1ccccc1)NC(=O)c1ccc(NC(=O)c2cccc(Br)c2)cc1 (stereo unspecified) returned CHOP inh 32, VLA-4 inh 9, XBP1 UPR activ 5, UPR CHOP act 2 and Beta2AR agonist -7.
`O=C(Nc1nnc(-c2cccs2)o1)c1cccc(Oc2ccccc2)c1` gave CHOP inh 84*, VLA-4 inh -18, XBP1 UPR activ 1, UPR CHOP act 4 and Beta2AR agonist 4.
`CCN1CCN(c2nc(N)c([N+](=O)[O-])c(Nc3ccc(C)cc3)n2)CC1` gave CHOP inh 35, VLA-4 inh 0, XBP1 UPR activ 5, UPR CHOP act 2 and Beta2AR agonist -8.
COc1cccc(C(=O)c2sc(NC(C)C)nc2N)c1 was read as CHOP inh 91*, VLA-4 inh -3, XBP1 UPR activ -4, UPR CHOP act -3 and Beta2AR agonist 10.
